Experimental data as given in ChEMBL document CHEMBL1649151, “Urinary bactericidal activity of Doripenem versus that of levofloxacin in patients with complicated urinary tract infections or pyelonephritis” (Antimicrob Agents Chemother, 2009).
Converted amounts (≈) assume the structure as drawn.

Assays:
[1] = tested on: Escherichia coli; assay: Antimicrobial activity against Escherichia coli 1949821 B-M isolated from patient with pyelonephritis by Etest; assay type: functional
[2] = tested on: Escherichia coli; assay: Antimicrobial activity against Escherichia coli 1135121 isolated from patient with pyelonephritis assessed as >3-log reduction in urinary bacterial titer after 8 hrs; assay type: functional, Urine
Summary of the method: (§1)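 Urine was collected before dosing and on day 3 of i.v. therapy (steady state), in 4-h intervals from infusion start (0–4 to 20–24 h), stored at −80°C and sterile filtered. It was serially diluted twofold (1:0 to 1:131,072) in the patient's drug-free pre-dose urine. Microdilution used an inoculum of 1.0 x 10^6–9.5 x 10^6 CFU/ml, incubated 18 h at 37°C, then subcultured 24 h on blood agar. The endpoint was >99.9% kill, reported as reciprocal titer.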

[3] = tested on: Proteus mirabilis; assay: Antimicrobial activity against Proteus mirabilis 1134841 isolated from patient with pyelonephritis assessed as >3-log reduction in urinary bacterial titer after 20 hrs; assay type: functional, Urine
Summary of the method: (§2)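 Patient urine was collected on day 3 of i.v. therapy (steady state) over 4-h intervals after infusion start, stored at –80°C, and sterile filtered. It was twofold serially diluted (1:0 to 1:131,072) in the patient's own pre-dose drug-free urine, inoculated to 1.0 x 10^6–9.5 x 10^6 CFU/ml, and incubated for 18 h at 37°C. Subcultures were grown on blood agar for 24 h. The UBT is the reciprocal of the highest dilution giving >99.9% kill.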

[4] = tested on: Staphylococcus aureus; assay: Antimicrobial activity against Staphylococcus aureus 1134684 isolated from patient with pyelonephritis assessed as >3-log reduction in urinary bacterial titer after 20 hrs; assay type: functional, Urine; summary of the method: as §2
[5] = tested on: Staphylococcus aureus; assay: Antimicrobial activity against Staphylococcus aureus 1134684 isolated from patient with pyelonephritis assessed as >3-log reduction in urinary bacterial titer after 16 hrs; assay type: functional, Urine; summary of the method: as §2
[6] = tested on: Escherichia coli; assay: Antimicrobial activity against Escherichia coli 2062717 B-P isolated from patient with pyelonephritis by Etest; assay type: functional
[7] = tested on: Pseudomonas aeruginosa; assay: Antimicrobial activity against Pseudomonas aeruginosa ATCC 27853 isolated from patient with pyelonephritis by Etest; assay type: functional
[8] = tested on: Proteus mirabilis; assay: Antimicrobial activity against Proteus mirabilis 1134841 isolated from patient with pyelonephritis assessed as >3-log reduction in urinary bacterial titer after 12 hrs; assay type: functional, Urine; summary of the method: as §2
[9] = Drug excretion in pyelonephritis patient urine at 500 mg/kg, iv administered every 8 hrs; assay type: ADME, organism-based; parameters: dose 500 mg/kg, route intravenous; details: human, read-out: Activity
[10] = tested on: Escherichia coli; assay: Antimicrobial activity against Escherichia coli 1889646 B-F isolated from patient with pyelonephritis by Etest; assay type: functional
[11] = tested on: Proteus mirabilis; assay: Antimicrobial activity against Proteus mirabilis 1134841 isolated from patient with pyelonephritis assessed as >3-log reduction in urinary bacterial titer after 24 hrs; assay type: functional, Urine; summary of the method: as §2
[12] = tested on: Pseudomonas aeruginosa; assay: Antimicrobial activity against Pseudomonas aeruginosa […] assessed as >3-log reduction in urinary bacterial titer after 16 hrs; assay type: functional, Urine; summary of the method: as §2
[13] = tested on: Enterococcus faecalis; assay: Antimicrobial activity against Enterococcus faecalis 1780065 B-B isolated from patient with pyelonephritis assessed as >3-log reduction in urinary bacterial titer after 24 hrs; assay type: functional, Urine; summary of the method: as §1
[14] = tested on: Pseudomonas aeruginosa; assay: Antimicrobial activity against Pseudomonas aeruginosa 1134642 isolated from patient with pyelonephritis assessed as >3-log reduction in urinary bacterial titer after 12 hrs; assay type: functional, Urine; summary of the method: as §2
[15] = tested on: Staphylococcus aureus; assay: Antimicrobial activity against Staphylococcus aureus 1134684 isolated from patient with pyelonephritis assessed as >3-log reduction in urinary bacterial titer after 24 hrs; assay type: functional, Urine; summary of the method: as §2
[16] = tested on: Escherichia coli; assay: Antimicrobial activity against Escherichia coli 1135121 isolated from patient with pyelonephritis assessed as >3-log reduction in urinary bacterial titer after 12 hrs; assay type: functional, Urine; summary of the method: as §1
[17] = tested on: Pseudomonas aeruginosa; assay: Antimicrobial activity against Pseudomonas aeruginosa […] assessed as >3-log reduction in urinary bacterial titer after 12 hrs; assay type: functional, Urine; summary of the method: as §2
[18] = tested on: Escherichia coli; assay: Antimicrobial activity against Escherichia coli 1949821 B-M isolated from patient with pyelonephritis assessed as >3-log reduction in urinary bacterial titer after 4 hrs; assay type: functional, Urine
Summary of the method: (§3)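 Urine was collected on day 3 of i.v. therapy (steady state) over 4-h intervals from infusion start (0–4 to 20–24 h), stored at –80°C and sterile filtered. It was serially diluted twofold (1:0 up to 1:131,072) in the patient's own pre-dose drug-free urine. Microdilution used a final inoculum of 1.0 x 10^6 to 9.5 x 10^6 CFU/ml, incubated 18 h at 37°C in air. 10 µl was subcultured onto 5% blood Columbia agar for 24 h at 37°C. The bactericidal endpoint was >99.9% (>3-log) kill, reported as a reciprocal titer.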

[19] = tested on: Pseudomonas aeruginosa; assay: Antimicrobial activity against Pseudomonas aeruginosa ATCC 27853 isolated from patient with pyelonephritis assessed as >3-log reduction in urinary bacterial titer after 8 hrs; assay type: functional, Urine; summary of the method: as §2
[20] = tested on: Pseudomonas aeruginosa; assay: Antimicrobial activity against Pseudomonas aeruginosa 1134642 isolated from patient with pyelonephritis assessed as >3-log reduction in urinary bacterial titer after 20 hrs; assay type: functional, Urine; summary of the method: as §2
[21] = tested on: Proteus mirabilis; assay: Antimicrobial activity against Proteus mirabilis 1134841 isolated from patient with pyelonephritis assessed as >3-log reduction in urinary bacterial titer after 16 hrs; assay type: functional, Urine; summary of the method: as §2
[22] = tested on: Staphylococcus aureus; assay: Antimicrobial activity against Staphylococcus aureus 1134684 isolated from patient with pyelonephritis assessed as >3-log reduction in urinary bacterial titer after 12 hrs; assay type: functional, Urine; summary of the method: as §2
[23] = tested on: Escherichia coli; assay: Antimicrobial activity against Escherichia coli 1135121 isolated from patient with pyelonephritis assessed as >3-log reduction in urinary bacterial titer after 24 hrs; assay type: functional, Urine; summary of the method: as §1
[24] = tested on: Pseudomonas aeruginosa; assay: Antimicrobial activity against Pseudomonas aeruginosa […] assessed as >3-log reduction in urinary bacterial titer after 4 hrs; assay type: functional, Urine; summary of the method: as §2
[25] = tested on: Escherichia coli; assay: Antimicrobial activity against Escherichia coli 1949821 B-M isolated from patient with pyelonephritis assessed as >3-log reduction in urinary bacterial titer after 24 hrs; assay type: functional, Urine; summary of the method: as §3
[26] = tested on: Proteus mirabilis; assay: Antimicrobial activity against Proteus mirabilis 1134841 isolated from patient with pyelonephritis assessed as >3-log reduction in urinary bacterial titer after 4 hrs; assay type: functional, Urine; summary of the method: as §2
[27] = tested on: Escherichia coli; assay: Antimicrobial activity against Escherichia coli 1949821 B-M isolated from patient with pyelonephritis assessed as >3-log reduction in urinary bacterial titer after 20 hrs; assay type: functional, Urine; summary of the method: as §3
[28] = tested on: Enterococcus faecalis; assay: Antimicrobial activity against Enterococcus faecalis 1780065 B-B isolated from patient with pyelonephritis assessed as >3-log reduction in urinary bacterial titer after 8 hrs; assay type: functional, Urine; summary of the method: as §1
[29] = tested on: Escherichia coli; assay: Antimicrobial activity against Escherichia coli 1949820 B-N isolated from patient with pyelonephritis assessed as >3-log reduction in urinary bacterial titer after 12 hrs; assay type: functional, Urine; summary of the method: as §3
[30] = tested on: Enterococcus faecalis; assay: Antimicrobial activity against Enterococcus faecalis 1780065 B-B isolated from patient with pyelonephritis assessed as >3-log reduction in urinary bacterial titer after 20 hrs; assay type: functional, Urine; summary of the method: as §1
[31] = tested on: Escherichia coli; assay: Antimicrobial activity against Escherichia coli 1949821 B-M isolated from patient with pyelonephritis assessed as >3-log reduction in urinary bacterial titer after 12 hrs; assay type: functional, Urine; summary of the method: as §3
[32] = tested on: Proteus mirabilis; assay: Antimicrobial activity against Proteus mirabilis 1134841 isolated from patient with pyelonephritis by Etest; assay type: functional
[33] = tested on: Escherichia coli; assay: Antimicrobial activity against Escherichia coli 1949820 B-N isolated from patient with pyelonephritis assessed as >3-log reduction in urinary bacterial titer after 16 hrs; assay type: functional, Urine; summary of the method: as §3
[34] = tested on: Escherichia coli; assay: Antimicrobial activity against Escherichia coli 1949821 B-M isolated from patient with pyelonephritis assessed as >3-log reduction in urinary bacterial titer after 16 hrs; assay type: functional, Urine; summary of the method: as §3
[35] = Drug excretion in pyelonephritis patient urine at 250 mg/kg, iv administered every 24 hrs; assay type: ADME, organism-based; parameters: dose 250 mg/kg, route intravenous; details: human, read-out: Activity
[36] = tested on: Proteus mirabilis; assay: Antimicrobial activity against Proteus mirabilis 1134841 isolated from patient with pyelonephritis assessed as >3-log reduction in urinary bacterial titer after 8 hrs; assay type: functional, Urine; summary of the method: as §2

Structure (SMILES) | MIC [1] | urinary bactericidal titer [2] | urinary bactericidal titer [3] | urinary bactericidal titer [4] | urinary bactericidal titer [5] | MIC [6] | MIC [7] | urinary bactericidal titer [8] | dose excreted at 8 h [9] | MIC [10] | urinary bactericidal titer [11] | urinary bactericidal titer [12] | Time [13] | urinary bactericidal titer [14] | urinary bactericidal titer [15] | urinary bactericidal titer [16] | urinary bactericidal titer [17] | urinary bactericidal titer [19] | urinary bactericidal titer [20] | urinary bactericidal titer [21] | further results
C[C@@H](O)[C@H]1C(=O)N2C(C(=O)O)=C(S[C@@H]3CN[C@H](CNS(N)(=O)=O)C3)[C@H](C)[C@H]12 [DORIPENEM] | ≤ 0.015 µg/mL | 24600 titer | 8192 reciprocal titer | 8 reciprocal titer | 4 reciprocal titer | ≤ 0.015 µg/mL | 0.12 µg/mL (≈ 0.285 µM) | 6140 reciprocal titer | 80% | 0.03 µg/mL (≈ 0.0713 µM) | 512 reciprocal titer | 1540 reciprocal titer | 32 h | 6140 reciprocal titer | 1.5 reciprocal titer | 65500 titer | 3070 reciprocal titer | 1024 reciprocal titer | 4096 reciprocal titer | 1540 reciprocal titer | urinary bactericidal titer [18]: 32800; urinary bactericidal titer [22]: 12 reciprocal titer; urinary bactericidal titer [23]: 4096 reciprocal titer; urinary bactericidal titer [24]: 2048 reciprocal titer; Time [25]: 5120 h; urinary bactericidal titer [26]: 2048 reciprocal titer; urinary bactericidal titer [27]: 32800 titer; Time [28]: 32 h; urinary bactericidal titer [29]: 32800; urinary bactericidal titer [30]: 256 reciprocal titer; urinary bactericidal titer [31]: 32800 titer; MIC [32]: 0.03 µg/mL (≈ 0.0713 µM); Time [33]: 8192 h; Time [34]: 8192 h; dose excreted at 24 h [35]: 80%; urinary bactericidal titer [36]: 1024 reciprocal titer
C[C@H]1COc2c(N3CCN(C)CC3)c(F)cc3c(=O)c(C(=O)O)cn1c23.C[C@H]1COc2c(N3CCN(C)CC3)c(F)cc3c(=O)c(C(=O)O)cn1c23.O [LEVOFLOXACIN] | 0.125 µg/mL | 8 titer | 0 reciprocal titer | 2 reciprocal titer | 4 reciprocal titer | 8 µg/mL | 0.25 µg/mL | 0 reciprocal titer | 80% | > 8 µg/mL | 0 reciprocal titer | 8 reciprocal titer | 6 h | 1 reciprocal titer | 2 reciprocal titer | 3 titer | 8 reciprocal titer | 16 reciprocal titer | 1 reciprocal titer | 0 reciprocal titer | Time [18]: 192 h; urinary bactericidal titer [22]: 4 reciprocal titer; urinary bactericidal titer [23]: 2 reciprocal titer; urinary bactericidal titer [24]: 16 reciprocal titer; Time [25]: 40 h; urinary bactericidal titer [26]: 0 reciprocal titer; urinary bactericidal titer [27]: 48 titer; Time [28]: 16 h; Time [29]: 0.5 h; urinary bactericidal titer [30]: 8 reciprocal titer; urinary bactericidal titer [31]: 64 titer; MIC [32]: > 8 µg/mL; Time [33]: 0.5 h; Time [34]: 48 h; dose excreted at 24 h [35]: 80%; urinary bactericidal titer [36]: 0 reciprocal titer
